Experimental data as given in ChEMBL document CHEMBL4673198, “Identification of 3-hydroxy-1,2-dimethylpyridine-4(1H)-thione as a metal-binding motif for the inhibition of botulinum neurotoxin A” (RSC Med Chem, 2021).
The source made the active and inactive calls. The rule behind the calls is not given here.

Experiments:
[1] = Zinc chelating activity mediated inhibition of Clostridium botulinum Hall A hyper BoNT/A1activity assessed as inhibition of BoNT/A1-induced neurotoxicity in hIPSC derived GABA neurons by measuring protection against SNAP-25 cleavage incubated for 30 mins post BoNT/A1 addition and measured at 7 hrs post-toxin addition by Western blot analysis
[2] = Zinc chelating activity mediated inhibition of Clostridium botulinum BoNT/A1 LC (1 to 425 residues) activity using SNAPtide as substrate incubated with enzyme for 30 mins followed by substrate addition and measured for 20 mins by FRET assay relative to control
How it was run: (§1)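 Enzyme was truncated BoNT/A1 LC (1–425) at 10 nM final, incubated with compound for 30 min at 25 °C in 40 mM HEPES pH 7.4 with 0.01% Triton X-100. SNAPtide substrate followed at 3.8 µM final. Fluorescence rate (ex 490/em 523 nm) read immediately for 20 min. Technical and experimental triplicate.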

Clostridium botulinum [3] = assay: Selectivity index, ratio of IC50 for zinc chelation-mediated inhibition of Clostridium botulinum Hall A hyper BoNT/A1 activity assessed as protection against SNAP-25 cleavage in hIPSC-derived GABA neurons to IC50 for zinc chelation-mediated inhibition of Clostridium botulinum BoNT/A1 LC (1 to 425 residues)
[4] = Selectivity index, ratio of IC50 for zinc chelation-mediated inhibition of Clostridium botulinum BoNT/A1 LC (1 to 425 residues) to IC50 for MMP19 (unknown origin); format: toxicity
[5] = Selectivity index, ratio of IC50 for zinc chelation-mediated inhibition of Clostridium botulinum BoNT/A1 LC (1 to 425 residues) to IC50 for MMP13 (unknown origin); format: toxicity
[6] = Selectivity index, ratio of IC50 for zinc chelation-mediated inhibition of Clostridium botulinum BoNT/A1 LC (1 to 425 residues) to IC50 for MMP8 (unknown origin); format: toxicity
[7] = Selectivity index, ratio of IC50 for zinc chelation-mediated inhibition of Clostridium botulinum BoNT/A1 LC (1 to 425 residues) to IC50 for MMP7 (unknown origin); format: toxicity
[8] = Selectivity index, ratio of IC50 for zinc chelation-mediated inhibition of Clostridium botulinum BoNT/A1 LC (1 to 425 residues) to IC50 for MMP3 (unknown origin); format: toxicity
[9] = Selectivity index, ratio of IC50 for zinc chelation-mediated inhibition of Clostridium botulinum BoNT/A1 LC (1 to 425 residues) to IC50 for MMP2 (unknown origin); format: toxicity
[10] = Selectivity index, ratio of IC50 for zinc chelation-mediated inhibition of Clostridium botulinum BoNT/A1 LC (1 to 425 residues) to IC50 for MMP1 (unknown origin); format: toxicity
Clostridium botulinum [11] = assay: Competitive active site zinc chelating activity mediated inhibition of Clostridium botulinum BoNT/A1 LC (1 to 425 residues) activity at 0.1 to 10 uM using SNAPtide as substrate incubated with enzyme for 30 mins in presence of DCHA followed by substrate addition and measured for 20 mins by FRET assay; conditions: dose 0.1-10 µM, time 50.0 min
How it was run: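 BoNT/A1 LC (1–425), 10 nM final, preincubated with compound for 30 min at room temperature in 40 mM HEPES pH 7.4 with 0.01% Triton X-100. SNAPtide added to 3.8 µM final. Fluorescence rate (ex 490/em 523 nm) read for 20 min. Technical and experimental triplicate.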

Clostridium botulinum [12] = assay: Zinc chelating activity mediated inhibition of Clostridium botulinum BoNT/A1 LC (1 to 425 residues) activity using SNAPtide as substrate at 50 uM incubated with enzyme for 30 mins followed by substrate addition and measured for 20 mins by FRET assay relative to control; conditions: time 50.0 min; how it was run: as §1
Clostridium botulinum [13] = assay: Zinc chelating activity mediated inhibition of Clostridium botulinum BoNT/A1 LC (1 to 425 residues) activity using SNAPtide as substrate at 1 mM incubated with enzyme for 30 mins followed by substrate addition and measured for 20 mins by FRET assay relative to control; conditions: time 50.0 min; how it was run: as §1

SMILES: Cc1c(O)c(=S)ccn1Cc1ccc(-c2ccc(F)c(F)c2)cc1
- IC50 [1]: 39 µM
- IC50 [2]: 1.8 µM

SMILES: Cc1c(O)c(=S)ccn1CC12CC3CC(CC(C3)C1)C2
- IC50 [2]: 4.9 µM

SMILES: Cc1ccc(CCn2ccc(=S)c(O)c2C)cc1C
- IC50 [2]: 2.8 µM

SMILES: Cc1c(O)c(=S)ccn1CCc1ccc(-c2ccccc2)cc1
- Ratio IC50 (Clostridium botulinum [3]): 7
- IC50 [1]: 13 µM
- Ratio IC50 [4]: 2
- Ratio IC50 [5]: 2
- Ratio IC50 [6]: 2
- Ratio IC50 [7]: 2
- Ratio IC50 [8]: 2
- Ratio IC50 [9]: 2
- Ratio IC50 [10]: 2
- Activity (Clostridium botulinum [11]): Active
- IC50 [2]: 1.8 µM

SMILES: Cc1c(O)c(=S)ccn1CCC12CC3CC(CC(C3)C1)C2
- IC50 [2]: > 50 µM

SMILES: COc1cccc(Cn2ccc(=S)c(O)c2C)c1
- inhibition (Clostridium botulinum [12]): 65%

SMILES: Cc1c(O)c(=S)ccn1Cc1ccc(-c2ccc(Cl)cc2)cc1
- IC50 [1]: 31 µM
- IC50 [2]: 1.3 µM

SMILES: O=C(O)c1cccc(C(=O)O)n1
- inhibition (Clostridium botulinum [13]): > 95%

SMILES: Cc1c(O)c(=S)ccn1Cc1ccc(-c2ccc(F)cc2)cc1
- IC50 [1]: 33 µM
- IC50 [2]: 1.4 µM

SMILES: Cc1c(O)c(=S)ccn1-c1ccc(N)cc1
- inhibition (Clostridium botulinum [12]): 16%

SMILES: c1cnc2c(c1)ccc1cccnc12
- inhibition (Clostridium botulinum [13]): > 95%

SMILES: Cc1c(O)c(=S)ccn1CCc1ccccc1
- inhibition (Clostridium botulinum [12]): 48%

SMILES: Cc1c(O)c(=S)ccn1Cc1cccnc1
- inhibition (Clostridium botulinum [12]): 52%

SMILES: Cc1ccc(Cn2ccc(=S)c(O)c2C)cc1
- IC50 [2]: 5 µM

SMILES: Cc1c(O)c(=S)ccn1C
- inhibition (Clostridium botulinum [13]): > 95%

SMILES: Cc1c(O)c(=S)ccn1Cc1ccc(Br)cc1
- IC50 [2]: 2.2 µM

SMILES: Cc1c(O)c(=S)ccn1Cc1ccc(-c2ccc3ccccc3c2)cc1
- inhibition (Clostridium botulinum [12]): 60%

SMILES: Cc1c(O)c(=S)ccn1Cc1ccc(Cl)cc1Cl
- IC50 [2]: > 50 µM

SMILES: Cc1c(O)c(=S)ccn1CCc1ccc(Cl)cc1
- IC50 [2]: 1.9 µM

SMILES: COc1ccc(Cn2ccc(=S)c(O)c2C)cc1
- IC50 [2]: 31.9 µM

SMILES: Cc1c(O)c(=S)ccn1-c1ccc(F)cc1
- inhibition (Clostridium botulinum [12]): 37%

SMILES: CCn1ccc(=S)c(O)c1C
- inhibition (Clostridium botulinum [13]): > 95%

SMILES: Cc1c(O)c(=S)ccn1-c1ccc(F)c(C(F)(F)F)c1
- inhibition (Clostridium botulinum [12]): 0%

SMILES: Cc1c(O)c(=S)ccn1Cc1ccccc1
- inhibition (Clostridium botulinum [12]): 55%

SMILES: Cc1c(O)c(=S)ccn1-c1ccc(N2CCOCC2)cc1
- inhibition (Clostridium botulinum [12]): 0%

SMILES: Cc1c(O)c(=S)ccn1Cc1ccc([N+](=O)[O-])cc1
- IC50 [1]: 100 µM
- IC50 [2]: 3 µM

SMILES: Cc1c(O)c(=S)ccn1-c1cc(C(F)(F)F)cc(C(F)(F)F)c1
- inhibition (Clostridium botulinum [12]): 0%

SMILES: COc1ccc(-n2ccc(=S)c(O)c2C)cc1OC
- inhibition (Clostridium botulinum [12]): 12%

SMILES: COc1ccc(CCn2ccc(=S)c(O)c2C)cc1
- inhibition (Clostridium botulinum [12]): 57%

SMILES: CCc1c(O)c(=S)ccn1CC
- inhibition (Clostridium botulinum [13]): > 95%

SMILES: Cc1c(O)c(=S)ccn1Cc1ccc(F)cc1
- inhibition (Clostridium botulinum [12]): 64%

SMILES: Cc1ccc(CCn2ccc(=S)c(O)c2C)c(C)c1
- IC50 [2]: 1.7 µM

SMILES: CCOc1ccc(-n2ccc(=S)c(O)c2C)cc1
- inhibition (Clostridium botulinum [12]): 80%

SMILES: Cc1c(O)c(=S)ccn1Cc1ccc(O)cc1
- IC50 [2]: > 50 µM

SMILES: Cc1c(O)c(=S)ccn1-c1ccc(Nc2ccccc2)cc1
- inhibition (Clostridium botulinum [12]): 14%

SMILES: COc1cccc(CCn2ccc(=S)c(O)c2C)c1
- inhibition (Clostridium botulinum [12]): 62%

SMILES: Cc1c(O)c(=S)ccn1Cc1ccc(Cl)cc1
- IC50 [2]: 11.3 µM

SMILES: Cc1ccc(CCn2ccc(=S)c(O)c2C)cc1
- IC50 [2]: 3.2 µM
- inhibition (Clostridium botulinum [12]): 81%

SMILES: Cc1c(O)c(=S)ccn1CCc1ccc(Cl)cc1Cl
- IC50 [1]: 200 µM
- IC50 [2]: 1.6 µM

SMILES: COc1ccccc1Cn1ccc(=S)c(O)c1C
- inhibition (Clostridium botulinum [12]): 71%

SMILES: Cc1c(O)c(=S)ccn1Cc1ccc(-c2ccc3c(c2)OCO3)cc1
- IC50 [1]: 51 µM
- IC50 [2]: 1.4 µM

SMILES: O=C(O)c1ccc2cccc(O)c2n1
- inhibition (Clostridium botulinum [13]): > 95%
